Laboratory results published in ChEMBL document CHEMBL1129731, “The chemistry of pseudomonic acid. 17. Dual-action C-1 oxazole derivatives of pseudomonic acid having an extended spectrum of antibacterial activity” (J Med Chem, 1996).
pIC50: −log10 of the molar value. In brackets after ≈: the same amount, converted by molar mass.

Key:
Bacteroides fragilis [1] = assay: compound was tested for antibacterial activity Bacteroides fragilis NCTC 10581.; assay type: functional
Enterobacter cloacae = assay: compound was tested for antibacterial activity against Ent. cloacae N1.; assay type: functional
Escherichia coli [2] = assay: compound was tested for antibacterial activity against Escherichia coli DC0.; assay type: functional
Escherichia coli [3] = assay: compound was tested for antibacterial activity against Escherichia coli DC2.; assay type: functional
How it was run: (§1)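 Broth microdilution in Mueller–Hinton broth; overnight broth cultures added to final 5 × 10^5 cfu/mL; incubated 37 °C, 18 h. MIC (µg/mL) taken as lowest concentration inhibiting growth.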

Enterococcus faecalis = assay: compound was tested for antibacterial activity against Ent. faecalis I; assay type: functional; how it was run: as §1
Haemophilus influenzae = assay: compound was tested for antibacterial activity against Haemophilus influenzae Q1.; assay type: functional
How it was run: (§2)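 Broth microdilution in Mueller–Hinton broth supplemented (final) with 5% heat-inactivated horse serum, 0.02 mg/mL hematin and 0.08 mg/mL NAD; inoculum 5 × 10^5 cfu/mL from overnight broth cultures; 37 °C for 18 h; MIC (µg/mL) read as lowest concentration inhibiting growth.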

Isoleucine--tRNA ligase [4] = target: T1, Isoleucine--tRNA ligase (Staphylococcus aureus, UniProt P41972); assay: (§3) Inhibitory activity against isoleucyl-tRNA synthetase (IRS) of Staphylococcus aureus 11481; assay type: functional
T1 sequence (P41972 whole entry): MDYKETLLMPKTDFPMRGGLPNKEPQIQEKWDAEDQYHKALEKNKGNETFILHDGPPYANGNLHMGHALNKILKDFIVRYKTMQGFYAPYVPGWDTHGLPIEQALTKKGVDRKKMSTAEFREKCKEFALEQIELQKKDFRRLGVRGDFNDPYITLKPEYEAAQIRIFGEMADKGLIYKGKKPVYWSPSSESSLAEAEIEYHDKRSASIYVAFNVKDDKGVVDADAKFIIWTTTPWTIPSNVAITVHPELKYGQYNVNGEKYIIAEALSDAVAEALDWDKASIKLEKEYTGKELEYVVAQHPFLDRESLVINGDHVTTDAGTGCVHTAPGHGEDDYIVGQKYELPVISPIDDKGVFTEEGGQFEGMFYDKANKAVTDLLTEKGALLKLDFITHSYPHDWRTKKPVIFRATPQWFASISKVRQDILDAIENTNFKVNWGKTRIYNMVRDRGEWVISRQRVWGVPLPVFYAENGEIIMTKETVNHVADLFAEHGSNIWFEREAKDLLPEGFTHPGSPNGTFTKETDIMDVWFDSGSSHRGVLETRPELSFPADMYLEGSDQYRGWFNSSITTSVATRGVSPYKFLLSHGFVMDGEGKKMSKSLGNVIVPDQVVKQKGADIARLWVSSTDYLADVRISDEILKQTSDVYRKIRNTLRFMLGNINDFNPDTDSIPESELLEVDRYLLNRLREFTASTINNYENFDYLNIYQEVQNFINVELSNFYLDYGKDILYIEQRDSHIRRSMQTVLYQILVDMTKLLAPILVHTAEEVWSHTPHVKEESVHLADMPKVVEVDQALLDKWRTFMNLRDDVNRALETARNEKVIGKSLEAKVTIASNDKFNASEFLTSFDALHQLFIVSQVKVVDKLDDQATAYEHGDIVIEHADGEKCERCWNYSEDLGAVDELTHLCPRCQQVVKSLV

Klebsiella pneumoniae = assay: compound was tested for antibacterial activity against Klebsiella pneumoniae E70.; assay type: functional; how it was run: as §1
Moraxella catarrhalis = assay: compound was tested for antibacterial activity against Moraxella catarrhalis 1502.; assay type: functional; how it was run: as §2
Proteus mirabilis = assay: compound was tested for antibacterial activity against Pr. mirabilis C889.; assay type: functional; how it was run: as §1
Pseudomonas aeruginosa = assay: compound was tested for antibacterial activity against Pseudomonas aeruginosa K799 wt.; assay type: functional; how it was run: as §1
[5] = system: Staphylococcus epidermidis; assay: compound was tested for antibacterial activity aagainst Staphylococcus epidermidis PHLN 20.; assay type: functional; how it was run: as §1
Staphylococcus aureus [6] = assay: Minimum inhibitory activity against Staphylococcus aureus 11481; assay type: functional; how it was run: as §1
Staphylococcus aureus [7] = assay: Minimum inhibitory activity against Staphylococcus aureus C 7; assay type: functional; how it was run: as §1
Streptococcus pneumoniae = assay: compound was tested for antibacterial activity against Strep. pneumoniae 1761.; assay type: functional; how it was run: as §2
Staphylococcus aureus [8] = assay: compound was tested for antibacterial activity against Staphylococcus aureus F 89.; assay type: functional; how it was run: as §1
Staphylococcus aureus [9] = assay: compound was tested for antibacterial activity against Staphylococcus aureus NCTC 6571.; assay type: functional; how it was run: as §1
Streptococcus pyogenes = assay: compound was tested for antibacterial activity against Streptococcus pyogenes CN10.; assay type: functional; how it was run: as §2
Staphylococcus aureus [10] = assay: Minimum inhibitory activity against Staphylococcus aureus NCTC 6571; assay type: functional; how it was run: as §1
Staphylococcus aureus [11] = assay: compound was tested for antibacterial activity against Staphylococcus aureus C 37.; assay type: functional
Isoleucine--tRNA ligase [12] = target: T1, Isoleucine--tRNA ligase; assay: Inhibitory activity against isoleucyl-tRNA synthetase (IRS) of Staphylococcus aureus NCTC 6571
Staphylococcus aureus [13] = assay: Minimal inhibitory concentration against Staphylococcus aureus Smith; assay type: functional; how it was run: as §1
Mus musculus [14] = assay: Total […] dose against Staphylococcus aureus after po administration (1+5 hr post infection) to mouse; assay type: organism-based; conditions: in vivo
How it was run: (§4)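 CD1 male mice, groups of five, infected ip with S. aureus Smith, 1.3 × 10^10 cfu (po groups) or 5 × 10^9 cfu (sc groups); dosed po or sc at 1 + 5 h postinfection, 0.2 mL/mouse. CD50 = total dose protecting 50% of mice from death, scored day 2 postinfection.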

Mus musculus [15] = assay: Total […] dose against Staphylococcus aureus after sc administration (1+5 hr post infection) to mouse; assay type: organism-based; conditions: in vivo; how it was run: as §4
Isoleucine--tRNA ligase [16] = target: T1, Isoleucine--tRNA ligase; assay: Inhibitory activity against isoleucyl-tRNA synthetase (IRS) of Staphylococcus aureus; assay type: functional
Bacteroides fragilis [17] = assay: compound was tested for antibacterial activity against Bacteroides fragilis NCTC 10581.; assay type: functional
Isoleucine--tRNA ligase [18] = target: T1, Isoleucine--tRNA ligase; assay: as §3
Isoleucine--tRNA ligase [19] = target: T1, Isoleucine--tRNA ligase; assay: Inhibitory activity against isoleucyl-tRNA synthetase (IRS) of Staphylococcus aureus C 7
Staphylococcus aureus [20] = assay: Minimum inhibitory concentration against Staphylococcus aureus C 7; assay type: functional; how it was run: as §1
[21] = system: Isoleucine--tRNA ligase (Staphylococcus aureus); assay: Inhibitory activity against isoleucyl-tRNA synthetase (IRS) of Staphylococcus aureus NCTC 6571

Compound	MIC (Bacteroides fragilis [1]) [µg/mL]	MIC (Enterobacter cloacae) [µg/mL]	MIC (Escherichia coli [2]) [µg/mL]	MIC (Escherichia coli [3]) [µg/mL]	MIC (Enterococcus faecalis) [µg/mL]	MIC (Haemophilus influenzae) [µg/mL]	MIC (Klebsiella pneumoniae) [µg/mL]	MIC (Moraxella catarrhalis) [µg/mL]	MIC (Proteus mirabilis) [µg/mL]	MIC (Pseudomonas aeruginosa) [µg/mL]	MIC [5] [µg/mL]	MIC (Streptococcus pneumoniae) [µg/mL]	MIC (Staphylococcus aureus [8]) [µg/mL]	MIC (Staphylococcus aureus [9]) [µg/mL]	MIC (Streptococcus pyogenes) [µg/mL]	MIC (Staphylococcus aureus [11]) [µg/mL]	further results
C/C(=C\c1ncc(-c2ccc([N+](=O)[O-])s2)o1)C[C@@H]1OC[C@H](C[C@@H]2O[C@H]2[C@@H](C)[C@H](C)O)[C@@H](O)[C@H]1O	2 (≈ 4.04 µM)	> 64	> 64	< 0.06	> 64	< 0.06	> 64	< 0.06	> 64	> 64	< 0.06	< 0.06	8 (≈ 16.2 µM)	0.125 (≈ 0.253 µM)	< 0.06	8 (≈ 16.2 µM)	pIC50 (Isoleucine--tRNA ligase [4]): 6.62; MIC (Staphylococcus aureus [6]): 8 µg/mL (≈ 16.2 µM); MIC (Staphylococcus aureus [7]): 32 µg/mL (≈ 64.7 µM); MIC (Staphylococcus aureus [10]): 0.13 µg/mL (≈ 0.263 µM); pIC50 (Isoleucine--tRNA ligase [12]): 8.18
CC1(C)S[C@@H]2[C@H](NC(=O)[C@H](N)c3ccc(O)cc3)C(=O)N2[C@H]1C(=O)O [AMOXICILLIN]																	MIC (Staphylococcus aureus [13]): 0.25 µg/mL (≈ 0.684 µM); CD50 (Mus musculus [14]): 0.24 mg/kg; CD50 (Mus musculus [15]): 0.28 mg/kg
C/C(=C\c1ncc(-c2ccc([N+](=O)[O-])cc2)o1)C[C@@H]1OC[C@H](C[C@@H]2O[C@H]2[C@@H](C)[C@H](C)O)[C@@H](O)[C@H]1O	> 64	32 (≈ 65.5 µM)	64 (≈ 131 µM)	< 0.06	32 (≈ 65.5 µM)	0.25 (≈ 0.512 µM)	> 64	1 (≈ 2.05 µM)	> 64	> 64	0.125 (≈ 0.256 µM)	< 0.06	> 64	0.125 (≈ 0.256 µM)	0.125 (≈ 0.256 µM)	> 64	pIC50 (Isoleucine--tRNA ligase [16]): 8.10
C/C(=C\C(=O)OCCCCCCCCC(=O)O)C[C@@H]1OC[C@H](C[C@@H]2O[C@H]2[C@@H](C)[C@H](C)O)[C@@H](O)[C@H]1O [MUPIROCIN]				0.13 (≈ 0.26 µM)	32 (≈ 63.9 µM)	< 0.06	> 64	0.5 (≈ 0.999 µM)	> 64	> 64	0.125 (≈ 0.25 µM)	< 0.06	> 64	< 0.06	< 0.06		MIC (Bacteroides fragilis [17]): > 64 µg/mL; pIC50 (Isoleucine--tRNA ligase [18]): 6.55; pIC50 (Isoleucine--tRNA ligase [19]): 4.40; MIC (Staphylococcus aureus [20]): > 2050 µg/mL; IC50 [21]: 0.0008 µg/mL (≈ 0.0016 µM)
